Tested on: MS2 coat protein
Experiment: apparent Kd, MS2 coat protein; higher = weaker binding; RNA-MaP array; FMN 200 µM where present
Summary of the method: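 Stalled E. coli RNA polymerase transcribed the designs on Illumina sequencing-chip clusters. SNAP-549-labelled MS2 coat protein was titrated from 0.7 or 1.5 nM, doubling to 3 µM, without and then with constant ligand, in 100 mM Tris-HCl pH 7.5, 80 mM KCl, 4 mM MgCl2, BSA, DTT, yeast tRNA and Tween-20. Per-cluster binding curves were fitted to green signal normalised to red-channel RNA signal and control-cluster median Fmax. The apparent Kd is the median of the filtered fits.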

[1] = designed as: ON switch for flavin mononucleotide, no ligand
[2] = ligand present: flavin mononucleotide, designed as: ON switch for flavin mononucleotide
[3] = designed as: OFF switch for flavin mononucleotide, no ligand
[4] = ligand present: flavin mononucleotide, designed as: OFF switch for flavin mononucleotide

Sequence | apparent Kd [1] | apparent Kd [2] | apparent Kd [3] | apparent Kd [4]
AAAAAAAAAAGGCAGGAUAUUCAAAAAAAAACAUGAGGAUCACCCAUGUAAAAAAAAAAAAAAUGGAAGAAGGGCCAAAAAAAAAA | 21.1 nM | 22.5 nM | – | –
AAAAAAAAAGUAGAGGAUAUCCGAGUGGUAACAUGAGGAUCACCCAUGUGAAGAAAGGAACAUGAGGAGAAGGCUACAAAAAAAAA | 46.6 nM | 16.6 nM | – | –
AAAAAAAAUGUGUAGGAUAUCAGUAAAAAUACAUGAGGAUCACCCAUGUUCAAAAAAAAAAAAACUGAGAAGGACACGGAUGGUCC | 120 nM | 55.9 nM | – | –
AAAAAACAUGAGGAUCACCCAUGUAAAAAAAUGGGAGGAUAUACAAAAACAAAAAAAAAAGUAGAAGGCCUGAAAA | 387 nM | 63.8 nM | – | –
AAAAAACAUGAGGAUCACCCAUGUCAAAAGACGUGAGGAUAUGUACAGACUUCGGUCUGUACAGAAGGCACGAAAA | 25.4 nM | 21.2 nM | – | –
AAAAAACAUGAGGAUCACCCAUGUCAGGAUAUCGUGCAGAAAAAAAAAAAAAACUGCACGAGAAGGGACAUGAA | – | – | 236 nM | 192 nM
AAAAAACAUGAGGAUCACCCAUGUCUUUUGACAUGAGGAUAUGUACAGACUUCGGUCUGUACAGAAGGCAUGUCUU | 41.4 nM | 17.1 nM | – | –
AAAAAACAUGAGGAUCACCCAUGUGAGGAUAUCGGAAAAAAAAAAAAAAAAAAAAAAACGAGAAGGCACAAAAA | – | – | 60.8 nM | 71.7 nM
AAAAAACAUGAGGAUCACCCAUGUGAGGAUAUGUAUAUCCCUAAAAAAGUGUGGGACUACAGAAGGCACUUGGA | – | – | 79.7 nM | 207 nM
AAAAAGCGAGGAUAUACAUGAGGAUCACCCAUGUCAAACGGUAAGACCGCAGGAAAAAGUAGAAGGCGCAAAAA | – | – | 61.5 nM | 98.5 nM
AAAAAGCGAGGAUAUACAUGAGGAUCACCCAUGUGAAAGUCGAAAAAAAAGACAAAAAGUAGAAGGCGCAAAAA | – | – | 23.2 nM | 26.7 nM
AAAAAGCUAGGAUAUACAUGAAAAAAAAAAAAGUAAAAAAAACAUGAGGAUCACCCAUGUAGAAGGAGCAAAAA | – | – | 44 nM | 39.5 nM
AAAAAGUCAGGAUAUACAAAAGUGCGAAAGCACAAAAGGAAACAUGAGGAUCACCCAUGUAGAAGGGACAAGAA | – | – | 32.6 nM | 27.5 nM
AAAAAGUCAGGAUAUGGAAAAAAAAAAAAAAAAAAAAAAAACCAGAAGGGACAUGAGGAUCACCCAUGUAAAAA | – | – | 71.5 nM | 43.8 nM
AAAAAGUGAGGAUAUACGCUGUGGAGUAGACACAACCAGACGUAGAAGGCACAUGAGGAUCACCCAUGUCCAAA | – | – | 24.9 nM | 51.9 nM
AAAACAUACCGAGGAUAUUCAUAUAAUAAAUAAACAUGAGGAUCACCCAUGUGGCAAAAGCCUAGGGAGAAGGCGGAAUGCUAA | 36 nM | 22.4 nM | – | –
AAAACAUGAGGAUCACCCAUGUAAAGAUCGGUCGAUCAAGGUGAGGAUAUACAAUAAUUGAUGGAGUAGAAGGCACUGGGUUGA | 227 nM | 127 nM | – | –
AAAACAUGAGGAUCACCCAUGUAAAGAUCGGUCGAUGAAGGUGAGGAUAUACAAAACUUUAUGGAGUAGAAGGCACUGGGUUGA | 185 nM | 69.8 nM | – | –
AAAACAUGAGGAUCACCCAUGUAAAGAUCGGUUAAUUGUUGUGAGGAUAUACUAAAUUUUAGGUUGUAGAAGGCACUGGGUACA | 43.1 nM | 54.9 nM | – | –

Sequence | apparent Kd [1] | apparent Kd [2] | apparent Kd [3] | apparent Kd [4]
AAAACAUGAGGAUCACCCAUGUAAUGAUCGGUUGAUGAAAGUGAGGAUAUACAAAAUUUUAUGGAGUAGAAGGCACUGGGUUCA | 31.4 nM | 31.9 nM | – | –
AAAAGACAUGAGGAUCACCCAUGUAAAAACAUAGGAGGAUAUGUCAUGAAAAAAGACUUGACAGAAGGCCUUUGUC | 164 nM | 65.4 nM | – | –
AAAAGACAUGAGGAUCACCCAUGUAAAAACAUAGGAGGAUAUGUCUGGAAACUAGACUGGACAGAAGGCCUUUGUC | 33.3 nM | 25 nM | – | –
AAAAGACAUGAGGAUCACCCAUGUUAGGAUAUCGUGCAGAAAAAAAAAAAAAACUGCACGAGAAGGAACAAGGA | – | – | 73.5 nM | 88.5 nM
AAAAGCUCAGGAUAUACGGUCUGUUGUUGAAAAAGUAAAAAACAUGAGGAUCACCCAUGUAGAAGGGAGCGAAA | – | – | 67.3 nM | 159 nM
AAAAGGUUAGGAUAUGCCCGCCGGGUGGGAAGGCCGGGUGGGUAGAAGGGACAUGAGGAUCACCCAUGUAUAAA | – | – | 47 nM | 19.9 nM
AAAAUACAUGAGGAUCACCCAUGUUAGGAUAUCCAAGGUCUGACCCUCAGGGUCAGAAGGAGAAGGGAUGUGGU | – | – | 56.7 nM | 67.7 nM
AAAAUAGCAGGAUAUACAUGAGGAUCACCCAUGUUUAUUGGGCACUUGCUGACGUCGUGUAGAAGGGUUACGAC | – | – | 20.5 nM | 18.8 nM
AAAAUCUAUUGAGGAUAUUCAAACACUACAUACGGAGAAGGCAAACAAUCAUGAGGACAUGAGGAUCACCCAUGUUGUGACCAU | 25.5 nM | 19.4 nM | – | –
AAACACGGACAUGAGGAUCACCCAUGUGGCGAAAGCCUUGGGAGAAGGAUAAAUAUAUAAUAAAAUUAGGAUAUUCAUACCGUG | 306 nM | 104 nM | – | –
AAACACGGACAUGAGGAUCACCCAUGUGGCGAAAGCCUUGGGAGAAGGCCGAUUGCAAAGCAAUCGGAGGAUAUUCAUACCGUG | 1250 nM | 57 nM | – | –
AAACCACAUGAGGAUCACCCAUGUCAUAACCGUAGGGAGAAGAGAAGGGUGAGGGUGUAGCCUGCACAGGAUAUCUAGUGCCUC | 228 nM | 174 nM | – | –
AAACCGUAAAUGCGGGCAUGUACACAGGAUAUCCCGUGACAUGAGGAUCACCCAUGUAACACAUUGGAGAAGGGUGUUCACGUA | 177 nM | 19.6 nM | – | –
AAAGACUAAGGAUAUACAUGAGGAUCACCCAUGUCUACCCACAUGCUGGUAUCAACCUGUAGAAGGUAGUUCAA | – | – | 27.8 nM | 85.9 nM
AAAGAGCGAGGAUAUACGUAUCGGUGCGGCCAGCCGAUGUGACAUGAGGAUCACCCAUGUAGAAGGCGCAGAAA | – | – | 26.9 nM | 35.4 nM
AAAGAUGGAGGAUAUACAUGAGGAUCACCCAUGUAGAAAAAAAAUUGGGAAAAAGAAAGUAGAAGGCCAAAAAA | – | – | 41 nM | 91.1 nM
AAAGCACAUGAGGAUCACCCAUGUGGAAAUAACACAGGAUAUCUGGCCUAAGCUUAGGCGAGAGAAGGGUGACCUA | 88.9 nM | 223 nM | – | –
AAAGCUCAGAUAGGAUAUAUAGGAUAACUUAAGACCUAACAUGAGGAUCACCCAUGUGAUUAUUCGUAGAAGGAUCAUUGAACC | 195 nM | 209 nM | – | –
AAAGGCCAAGGAUAUACAUGAGGAUCACCCAUGUCGAGUCCCGGGCAUGUAAGUUGGUGUAGAAGGUGGAAGAA | – | – | 13.4 nM | 13.5 nM

Sequence | apparent Kd [1] | apparent Kd [2] | apparent Kd [3] | apparent Kd [4]
AAAGUACAUGAGGAUCACCCAUGUUGAAAAAAUCGAGGAUAUGCGAAAAAAAAAAAAAAAGCAGAAGGUGAAAAAA | 49 nM | 42.4 nM | – | –
AAAGUAGGAGGAUAUACAUAGAUACAGAUACAUGUAGACGUACAUGAGGAUCACCCAUGUAGAAGGCCUAUGUA | – | – | 65.9 nM | 212 nM
AAAGUCGGAAGAUAAUAAUGAAUACAUGAGGAUCACCCAUGUAAGGAUAUGCAGUGGAAUACACUGCAGAAGGUACAAACCGAC | – | – | 14.7 nM | 19.8 nM
AAAUAAACUACCAUAAUAUCCUCACAUGAGGAUCACCCAUGUCAGGAUAUUUGUCCUAAAAGGACAGAGAAGGGACGUGGUAGA | – | – | 5.43 nM | 11.1 nM
AAAUAAUUGUCAGGAUAUGGCAUGUAGACGAUGCCAGAAGGGACAUGAGGAUCACCCAUGUUGCUCAACACUGGGAGACGUAAG | – | – | 133 nM | 273 nM
AAAUAGCAUGAGGAUAUUGGACUGGAUUCAGUACGAGAAGGCAUGACAUGAGGAUCACCCAUGUUGUGUUGGGA | – | – | 19.7 nM | 44.8 nM
AAAUCAGCAGGAUAUGCGAUGUUGUGCUAGAUAGCGGGACCACAUGAGGAUCACCCAUGUAGAAGGGCUGGAUA | – | – | 57.5 nM | 29.5 nM
AAAUCGGCAGGAUAUACAUGAGGAUCACCCAUGUAAAUUUUUCGUUUAACUUGAAUGUGUAGAAGGGCCAUAAA | – | – | 25.6 nM | 27.1 nM
AAAUUACAUGAGGAUCACCCAUGUUUAAAAAAUAUAGGAUAUGUAAAAAAAAAAAAAAAAACAGAAGGGUAAAAAA | 44.8 nM | 42 nM | – | –
AAAUUGCUAGAGGAUAUCGGAUAGGAUUUAUUGCGAGAAGGCUGGACAUGAGGAUCACCCAUGUUCUGUUGGGA | – | – | 23.9 nM | 36.6 nM
AAAUUGUCAGGAUAUCCAGCUAUACGAAAUAUGUAUACACGGGAGAAGGGACAUGAGGAUCACCCAUGUUUGAA | – | – | 36.8 nM | 45.9 nM
AAAUUUAACGAAGGAUAUACUAACAUGAGGAUCACCCAUGUGUGCUUUGUGUUGCUGAAAUUCGGGUAGAAGGUCGUAUACAUA | – | – | 82.8 nM | 118 nM
AACAAUCUAUCUGAGGAUAUCAUGUCAAAGACAUGAGGAUCACCCAUGUACCAGGAAACUGGAUAUGAGAAGGCAGAUAGAUUGA | 199 nM | 22.8 nM | – | –
AACACACAUGAGGAUCACCCAUGUGAGGAUAUCAUGCUUCGUAGUAAACUACGAAGUGUGAGAAGGCACAUGUU | – | – | 62.4 nM | 193 nM
AACAGUACAGGAUAUACAUGAGGAUCACCCAUGUGAGAUUUAAGUGGCGUACCACAAAGUAGAAGGGUACUGGA | – | – | 38 nM | 187 nM
AACAGUACAGGAUAUACAUGAGGAUCACCCAUGUGAUAAUUAAGUGGCGUACCACAAAGUAGAAGGGUACUGGA | – | – | 37.9 nM | 153 nM
AACAUGUGAGGAUAUGUCACAUGGCUCUUCGGAGCAAGAUGACAGAAGGCACAUGAGGAUCACCCAUGUGCAUC | – | – | 13.8 nM | 22.6 nM
AACGUCUUAGGAUAUACACUGGGACUUGCCAUGUGGGCCCUACAUGAGGAUCACCCAUGUAGAAGGAAGACAUG | – | – | 19.6 nM | 14 nM

From the EternaBench riboswitch data
